Converted amounts (≈) assume the structure as drawn.
Columns and labels:
[1] = system: Botrytis cinerea; assay: Fungicidal activity against Botryotinia fuckeliana assessed as inhibition of mycelial growth; format: functional, organism-based
[2] = system: Botrytis cinerea; assay: Fungicidal activity against Botryotinia fuckeliana grown on compound pre-treated cucumber leaves assessed as control efficiency against gray mold disease on leaves at 125 ug/mL; format: functional
How it was run: (§1)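 Cucumber leaves sprayed with formulation diluted in water (500, 125, 31.25 μg/mL), air-dried, then upper surface inoculated with 6 mm plugs of B. cinerea Pers. maintained on PDA. Disease spot diameter measured; control efficiency from inhibition-rate equation. Procedure repeated 3 times, 9 replicates; procymidone and pyrimethanil (95%) positive controls.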

[3] = system: Botrytis cinerea; assay: Fungicidal activity against Botryotinia fuckeliana assessed as inhibition spore germination; format: functional, organism-based
How it was run: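 Conidial germination on microscope slides: B. cinerea conidia about 2×10⁵ spores/mL in 0.05% Tween 80; acetone stock (5000 μg/mL) diluted in suspension to final 200, 50, 12.5, 3.12, 0.78 μg/mL. 30 μL on concave slide, humid chamber 23 °C, 100% RH, 8 h; germinated conidia counted in five fields. Three replicates; procymidone positive control.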

[4] = system: Botrytis cinerea; assay: Fungicidal activity against Botryotinia fuckeliana grown on compound pre-treated cucumber leaves assessed as control efficiency against gray mold disease on leaves at 31.25 ug/mL; format: functional; how it was run: as §1
[5] = system: Botrytis cinerea; assay: Fungicidal activity against Botryotinia fuckeliana grown on compound pre-treated cucumber leaves assessed as control efficiency against gray mold disease on leaves at 500 ug/mL; format: functional; how it was run: as §1
[6] = system: Botrytis cinerea; assay: Potency index, ratio of EC80 for procymidone to EC80 for test compound against Botryotinia fuckeliana assessed as inhibition of mycelial growth; format: functional

Compound | EC50 [1] [µg/mL] | EC80 [1] [µg/mL] | Efficacy [2] [%] | EC50 [3] [µg/mL] | EC80 [3] [µg/mL] | Efficacy [4] [%] | Efficacy [5] [%] | Ratio [6]
O=S(=O)(Nc1ccccc1)C1CCCCC1O (configuration not stated) | 22.9 (≈ 89.7 µM) | 443 (≈ 1740 µM) | – | – | – | – | – | –
Cc1ccc(NS(=O)(=O)C2CCCCC2O)cc1 (configuration not stated) | 18 (≈ 66.9 µM) | 65.4 (≈ 243 µM) | – | – | – | – | – | –
Cc1ccc(NS(=O)(=O)C2CCCCC2O)c(C)c1 (configuration not stated) | 21.5 (≈ 75.8 µM) | 332 (≈ 1170 µM) | – | – | – | – | – | –
CCc1cccc(C)c1NS(=O)(=O)C1CCCCC1O (configuration not stated) | 105 (≈ 352 µM) | > 10000 | – | – | – | – | – | –
COc1ccc(OC)c(NS(=O)(=O)C2CCCCC2O)c1 (configuration not stated) | 22.3 (≈ 70.7 µM) | 181 (≈ 575 µM) | – | – | – | – | – | –
Cc1cc(F)ccc1NS(=O)(=O)C1CCCCC1O (configuration not stated) | 34.1 (≈ 119 µM) | 310 (≈ 1080 µM) | – | – | – | – | – | –
O=S(=O)(Nc1ccccc1F)C1CCCCC1O (configuration not stated) | 24 (≈ 87.8 µM) | 84.2 (≈ 308 µM) | – | – | – | – | – | –
O=S(=O)(Nc1ccccc1Cl)C1CCCCC1O (configuration not stated) | 75.6 (≈ 261 µM) | > 10000 | – | – | – | – | – | –
O=S(=O)(Nc1ccccc1Br)C1CCCCC1O (configuration not stated) | 11 (≈ 32.9 µM) | 250 (≈ 749 µM) | – | – | – | – | – | –
O=S(=O)(Nc1ccc(Cl)cc1)C1CCCCC1O (configuration not stated) | 7.38 (≈ 25.5 µM) | 86.5 (≈ 298 µM) | – | – | – | – | – | –
O=S(=O)(Nc1ccc(Br)cc1)C1CCCCC1O (configuration not stated) | 7.07 (≈ 21.2 µM) | 21.4 (≈ 64 µM) | – | – | – | – | – | –
O=S(=O)(Nc1ccc(C(F)(F)F)cc1)C1CCCCC1O (configuration not stated) | 8.79 (≈ 27.2 µM) | 65.9 (≈ 204 µM) | – | – | – | – | – | –
O=S(=O)(Nc1ccc(Cl)cc1Cl)C1CCCCC1O (configuration not stated) | 53.2 (≈ 164 µM) | 518 (≈ 1600 µM) | – | – | – | – | – | –
O=S(=O)(Nc1ccc(Cl)c(Cl)c1)C1CCCCC1O (configuration not stated) | 7.8 (≈ 24.1 µM) | 25.5 (≈ 78.6 µM) | – | – | – | – | – | –
O=S(=O)(Nc1cc(C(F)(F)F)ccc1C(F)(F)F)C1CCCCC1O (configuration not stated) | 2.53 (≈ 6.47 µM) | 16 (≈ 40.9 µM) | – | – | – | – | – | –
O=S(=O)(Nc1cc(C(F)(F)F)cc(C(F)(F)F)c1)C1CCCCC1O (configuration not stated) | 4.44 (≈ 11.3 µM) | 14.6 (≈ 37.4 µM) | – | – | – | – | – | –
O=S(=O)(Nc1ccc(Cl)cc1C(F)(F)F)C1CCCC1O (configuration not stated) | 36.4 (≈ 106 µM) | 64.4 (≈ 187 µM) | 68.9 | 5.29 (≈ 15.4 µM) | 43 (≈ 125 µM) | 62.44 | 81.12 | –
O=S(=O)(Nc1ccc(Cl)cc1C(F)(F)F)C1CCCCC1O (configuration not stated) | 3.37 (≈ 9.42 µM) | 14.3 (≈ 39.9 µM) | 72.42 | 40.1 (≈ 112 µM) | 260 (≈ 727 µM) | 53.05 | 93.54 | –
O=S(=O)(Nc1ccc(Cl)cc1C(F)(F)F)C1CCCCCC1O (configuration not stated) | 0.85 (≈ 2.29 µM) | 5.27 (≈ 14.2 µM) | 92.67 | 77 (≈ 207 µM) | > 1000 | 74.77 | 95.01 | –
O=S(=O)(Nc1ccc(Cl)cc1C(F)(F)F)C1CCCCCCC1O (configuration not stated) | 1.09 (≈ 2.83 µM) | 2.5 (≈ 6.48 µM) | 93.55 | 23.6 (≈ 61.2 µM) | 693 (≈ 1800 µM) | 91.49 | 94.42 | 1.18
O=S(=O)(Nc1ccc(Cl)cc1C(F)(F)F)C1CCCCCCCCCCC1O (configuration not stated) | 5.72 (≈ 12.9 µM) | 49.4 (≈ 112 µM) | 15.49 | 420 (≈ 950 µM) | > 1000 | 8.45 | 26.06 | –
O=C1CCCC1S(=O)(=O)Nc1ccc(Cl)cc1C(F)(F)F (configuration not stated) | 2.5 (≈ 7.32 µM) | 15.1 (≈ 44.1 µM) | 72.42 | 4.21 (≈ 12.3 µM) | 227 (≈ 663 µM) | 60.68 | 74.77 | –
O=C1CCCCCC1S(=O)(=O)Nc1ccc(Cl)cc1C(F)(F)F (configuration not stated) | 0.8 (≈ 2.16 µM) | 3.7 (≈ 10 µM) | 21.95 | 18.1 (≈ 48.9 µM) | 388 (≈ 1050 µM) | 11.97 | 49.53 | –
O=C1CCCCCCC1S(=O)(=O)Nc1ccc(Cl)cc1C(F)(F)F (configuration not stated) | 1.22 (≈ 3.18 µM) | 2.88 (≈ 7.5 µM) | 67.14 | 19 (≈ 49.4 µM) | 549 (≈ 1430 µM) | 64.79 | 67.72 | 1.03
O=C1CCCCCCCCCCC1S(=O)(=O)Nc1ccc(Cl)cc1C(F)(F)F (configuration not stated) | 1.94 (≈ 4.41 µM) | 39.8 (≈ 90.5 µM) | 95.6 | 3.24 (≈ 7.36 µM) | 115 (≈ 260 µM) | 82.98 | 97.07 | –
O=C1CCCCC1S(=O)(=O)Nc1ccc(Cl)cc1C(F)(F)F (configuration not stated) | 2.16 (≈ 6.07 µM) | 5.2 (≈ 14.6 µM) | 20.78 | 4.21 (≈ 11.8 µM) | 124 (≈ 349 µM) | 16.08 | 28.99 | –
CC12CC1(C)C(=O)N(c1cc(Cl)cc(Cl)c1)C2=O (configuration not stated) [PROCYMIDONE] | 0.99 (≈ 3.48 µM) | 2.96 (≈ 10.4 µM) | 73.59 | – | – | 61.27 | 91.78 | –
Cc1cc(C)nc(Nc2ccccc2)n1 [PYRIMETHANIL] | – | – | 82.98 | – | – | 76.53 | 100 | –

Reference: ChEMBL document CHEMBL3045825, “Synthesis, fungicidal activity, and structure-activity relationship of 2-oxo- and 2-hydroxycycloalkylsulfonamides” (J Agric Food Chem, 2010)
